# Most compounds without a hit are left out; they make up all but 1.9% or so of the library.
# CHRM4 agonist = agonists of human muscarinic M4 receptor (CHRM4); activation, % at 3 µM; P08173; AID 624127; CHO-K1 hM4/Gqi5, Fluo-8 calcium fluorescence; vehicle 0%, full acetylcholine response 100%; actives 0.14% (n = 360,000);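 active = activation above the run mean over all test wells plus 3 SD, cut at about 32% in these data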;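 note: peak over basal fluorescence ratio per well then scaled between controls; 0% = DMSO wells and 100% = acetylcholine at EC100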
# Target sequence (P08173 whole entry, looked up): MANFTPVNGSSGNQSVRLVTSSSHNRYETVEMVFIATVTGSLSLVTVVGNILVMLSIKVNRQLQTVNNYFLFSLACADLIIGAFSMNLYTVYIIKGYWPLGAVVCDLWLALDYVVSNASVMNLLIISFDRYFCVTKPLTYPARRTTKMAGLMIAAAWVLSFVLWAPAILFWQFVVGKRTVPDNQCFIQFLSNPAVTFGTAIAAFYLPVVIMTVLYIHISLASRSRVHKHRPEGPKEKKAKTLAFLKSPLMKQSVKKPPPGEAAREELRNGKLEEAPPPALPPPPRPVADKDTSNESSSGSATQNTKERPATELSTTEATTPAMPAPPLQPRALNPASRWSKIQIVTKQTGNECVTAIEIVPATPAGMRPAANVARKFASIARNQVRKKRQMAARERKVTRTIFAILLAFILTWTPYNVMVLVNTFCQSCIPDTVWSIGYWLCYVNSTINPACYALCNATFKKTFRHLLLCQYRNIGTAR
# M4 PAM = potentiates acetylcholine response at human M4 receptor. P08173. activation, % at 3 µM. actives 0.4% (n = 360,000). CHO-K1 hM4/Gqi5, Fluo-8 calcium fluorescence, ACh EC20; 0% = ACh EC20, 100% = maximal ACh. AID 624126;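 active = activation above its plate's cutoff, the mean activation of sample wells plus 3 SD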
# CHRM5 antagonist = blocks acetylcholine activation of human M5 receptor; P08912; CHO-hM5 cells, Fluo-8 calcium fluorescence, ACh EC80; inhibition, % at 3 µM; actives 0.59% (n = 360,000);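 active = inhibition above a per-plate cutoff, the mean of that plate's test compounds plus 3 SD, cut at about 27% in these data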;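 note: 0% = acetylcholine EC80 with DMSO and 100% = DMSO without agonist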
# CHRM4 antagonist = CHRM4 antagonism in calcium assay. CHO-hM4 cells, ACh EC80, Fluo-8 calcium fluorescence. inhibition, % at 3 µM. actives 0.73% (n = 360,000);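 active = inhibition above its plate's cutoff, the mean inhibition of sample wells plus 3 SD, cut at about 27% in these data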;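 note: 0% = acetylcholine EC80 with DMSO and 100% = DMSO without agonist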
# CHRM5 PAM = positive allosteric modulators of human muscarinic M5 receptor | AID 624038 | activation, % at 3 µM | P08912 | CHO-K1 hM5, Fluo-8 calcium, ACh EC20 PAM; 0% = ACh EC20, 100% = ACh EC100 | actives 0.3% (n = 360,000);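 active = activation above the run cutoff, the mean activation of all test compounds plus 3 SD, cut at about 18% in these data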
#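 system = human M5 receptor in CHO-K1 cells | reagent = EC20 acetylcholine as agonist stimulus | compound dosing = single-point, 3 µM nominal | incubation = Fluo-8 loading 80 min at 37 °C plus 30 min room temperature | detection = Fluo-8 calcium dye fluorescence, kinetic read | benchmarks = low control EC20 acetylcholine (0%), high control EC100 acetylcholine (100%)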
# CHRM5 agonist = agonists of human muscarinic M5 receptor (CHRM5). CHO-K1 hM5 cells, Fluo-8 calcium fluorescence; 0% DMSO wells, 100% maximal acetylcholine response. activation, % at 3 µM. actives 0.19% (n = 360,000);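 active = activation above the run's mean over test compounds plus 3 SD, cut at about 23% in these data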;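 note: signal is peak over basal fluorescence ratio across the kinetic read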
# * marks the source's active call; other numbers are inactive results.
SMILES,CHRM4 agonist,M4 PAM,CHRM5 antagonist,CHRM4 antagonist,CHRM5 PAM,CHRM5 agonist
Cc1cccc(/N=C/C2=C(O)CC(C)(C)CC2=O)n1,1.3,-3.6,5.8,-4.5,-3.0,0.7
NC(=O)c1ccsc1NC(=O)CSc1ccccc1F,4.3,2.9,2.2,5.3,0.4,4.9
COc1ccc(-c2cc(C(=O)N3CCN(c4ccccc4O)CC3)c3ccccc3n2)cc1,24.1,-10.5,18.3,28.7*,-34.6,2.4
O=C(NCc1ccccc1)c1ccc(F)c(F)c1,3.6,19.9*,-14.5,1.7,6.2,1.2
CC(=O)Nc1sc(C)c(C)c1C(=O)OCC(=O)N(Cc1ccccc1)C(C)C,1.4,12.2,-0.8,-26.2,2.9,-2.9
Cn1cc(CNC(=O)c2cc(COc3ccc4c(c3)CCCC4)on2)cn1,7.9,2.8,4.3,2.9,-2.0,-4.5
O=C(CCNC(=O)C1CCN(S(=O)(=O)c2ccccc2)CC1)NCCc1ccc(Cl)cc1,1.2,3.0,0.0,-1.1,-1.8,-1.1
CN1CCN(NC(=O)Nc2cc(Cl)cc(Cl)c2)CC1,11.6,-4.2,43.8*,10.6,-10.1,-3.2
COc1ccc(NC(=O)CSc2ncnc3c2sc2ccccc23)c(OC)c1,0.5,-5.3,8.6,-11.7,-3.7,2.2
COc1cc(SC)ccc1C(=O)NCCc1c[nH]c2ccccc12,6.6,-7.7,6.0,3.8,-3.8,-1.7
O=C(Cn1cnc2cc([N+](=O)[O-])ccc2c1=O)N1CCN(S(=O)(=O)c2ccccc2)CC1,2.6,0.0,10.7,-9.2,3.1,-1.8
CN(C)C/C=C/C(O)(c1ccccc1)c1ccccc1,0.4,-54.0,45.1*,55.0*,-35.8,-19.1
O=C(CCCN1CCC(c2ccccc2)C1)c1ccc2c(c1)OCCO2 (stereo not drawn),4.3,-14.8,11.5,26.6*,-9.4,-4.6
COc1cc(CCCN2C(N)=NC[C@H]2Cc2ccc(O)cc2)cc(OC)c1OC,0.3,14.3,-6.7,-9.2,18.1*,-1.9
N#Cc1ccsc1NC(=O)C1CCN(C(=O)c2ccc(F)cc2)CC1,3.2,6.8,-1.7,2.2,1.1,7.4
CCOC(=O)/C(CCC[N+](C)(CC)CC)=N\O,0.9,-16.1,60.3*,26.1,-18.1,-7.7
Cc1ccc(CNC(=O)C2CCN(C(=O)c3cccc(Cl)c3)CC2)cc1,1.8,5.0,-12.7,-11.5,-5.3,-2.3
O=C(Cn1nc(-c2ccccc2F)ccc1=O)Nc1ccc(S(=O)(=O)N2CCCCCC2)cc1,1.9,-15.3,8.8,5.3,-4.0,0.9
O=C(c1cccc(C(F)(F)F)c1)N1CCCCCC1,-0.1,-0.8,-4.1,-7.3,-4.8,-1.7
CCn1c2ccccc2c2nnc(SCCN3CCOCC3)nc21,4.1,-6.8,1.2,3.1,0.6,1.6
Cc1cccc(NC(=O)CCN2C(=O)C3C4CCC(C4)C3C2=O)c1C (stereo not drawn),-0.2,2.8,-2.5,2.4,-0.2,2.3
CC(=O)NCCNC(=O)c1ccc(NC2=NC3CS(=O)(=O)CC3S2)cc1 (stereo not drawn),3.5,9.1,29.3*,9.2,26.7*,3.0
O=C(/C=C/c1ccccc1)OCC(=O)c1ccc[nH]1,4.2,-0.9,9.1,5.8,-3.1,-2.0
O=S1(=O)N=C(Nc2ccc(O)cc2)c2ccccc21,1.0,6.1,-7.8,-5.8,21.2*,5.2
Cc1ccc(N(CC(=O)NC2CC3CCC2C3)S(C)(=O)=O)cc1C (stereo not drawn),0.1,27.5*,-1.2,1.6,-3.0,1.6
SMILES,CHRM4 agonist,M4 PAM,CHRM5 antagonist,CHRM4 antagonist,CHRM5 PAM,CHRM5 agonist
O=C(O)C(Cc1c[nH]c2ccccc12)NS(=O)(=O)c1ccc2ccccc2c1 (stereo not drawn),0.1,20.4*,-13.2,-16.0,7.2,-1.9
OC[C@@H]1CN(Cc2ccc(F)cc2)C[C@H](n2cnc3c(NCc4ccncc4)ncnc32)O1,3.6,4.0,1.5,-15.0,-0.8,0.5
C=CCNC(=O)CN1C2CCCC1CC(NC(=O)c1ccccc1C)C2 (stereo not drawn),1.0,9.6,-0.1,3.5,-0.4,-1.1
OC(c1cccs1)(c1cccs1)C1C[N+]2(CF)CCC1CC2 (stereo not drawn),1.2,-40.3,62.6*,68.5*,-14.8,-6.6
O=C(CSc1nnnn1C1CC2CCC1C2)Nc1ccnc2ccccc12 (stereo not drawn),14.6,-15.9,31.9*,25.2,-15.6,10.4
Brc1ccc(-c2c[n+]3c(n2-c2ccccc2)SCC3)cc1,0.1,-16.1,6.1,53.5*,1.6,-18.2
OC[C@H]1O[C@@H](c2nc(-c3ccc(C4OCCO4)cc3)no2)[C@H](O)[C@@H]1O,-0.1,3.9,8.9,-5.6,-3.2,0.5
O=C(CCCn1cnc([N+](=O)[O-])n1)Nc1ccc(F)c(Cl)c1,1.4,-3.0,2.8,11.1,-3.6,-4.5
CCOC(=O)C1(CC2CC2)CCN(S(=O)(=O)/C=C/c2ccccc2)CC1,0.5,-13.6,8.9,-12.0,-13.9,-7.6
C[C@@H](CSc1ccc(Br)cc1)CN1CC[C@H](NC(=O)OCc2ccccc2)CCC1=O,16.6,-5.1,14.9,28.0*,-15.3,2.1
CSc1cccc(NC(=O)Nc2ccc(Cl)cc2)c1,9.3,-8.9,31.0*,9.3,-15.3,7.7
COc1ccc(/C=C\C(=O)O[C@@H]2C(O)C(O[C@@H]3OC(C)[C@H](O[C@@H]4OCC(O[C@H]5O[C@H](CO)[C@@H](O)C(O)C5O)C(O)C4O)C(O)C3O)[C@H](OC(=O)[C@]34CCC(C)(C)C[C@@H]3C3=CCC5[C@@]6(C)CC(O)C(O[C@@H]7OC(CO)C(O)[C@H](O)[C@H]7O)[C@@](C)(C(=O)O)C6CC[C@@]5(C)[C@]3(CO)CC4)O[C@H]2C)cc1 (stereo partly drawn),147.4*,-13.6,48.3*,79.2*,-27.1,50.3*
CCCCN1C(=N)N([C@@H](C)CN2CCC[C@H]2CN2C(N)=NC[C@@H]2Cc2ccccc2)C[C@H]1[C@H](C)CC,-0.1,-6.6,4.1,13.8,0.9,-9.3
O=S(=O)(Nc1ccc2c(c1)OCO2)c1cccs1,0.4,4.5,20.7,-10.0,33.6*,-2.0
CCOC(=O)C1=C(C)N(CC(C)C)C(=O)C1,1.7,22.2*,6.5,-10.0,0.6,1.6
O=C(Cc1ccccc1)Nc1cccnc1,0.2,13.7,-2.3,2.9,6.6,-0.7
CC(/C=N/NC(=O)c1cnccn1)=C\c1ccco1,0.6,-1.4,7.1,-4.8,-2.6,2.0
Cc1ccc(S(=O)(=O)N2CCN(C(=O)c3sccc3-c3ccccc3)CC2)cc1,5.9,-6.7,29.6*,2.3,-11.9,-5.9
CC1CC(C)CN(C(=O)CSc2nnc3ccccn23)C1 (stereo not drawn),0.4,6.6,-2.1,-19.4,2.1,1.1
Oc1ccccc1/C=N/Nc1nc2ccccc2o1,2.1,-4.6,-5.2,-17.5,-4.0,-4.1
CCCN(CC(=O)Nc1ccc(F)c(F)c1F)C(=O)C1CC(=O)N(Cc2ccccc2)C1 (stereo not drawn),2.8,20.9*,6.2,-12.4,0.3,-2.2

# From PubChem BioAssay
